From ChEMBL document CHEMBL1139053, “Quantitative structure-activity relationship (QSAR) of indoloacetamides as inhibitors of human isoprenylcysteine carboxyl methyltransferase” (Bioorg Med Chem Lett, 2007)

Molecular target: Protein-S-isoprenylcysteine O-methyltransferase (Homo sapiens, UniProt O60725)
Test: Inhibition of ICMT expressed in Sf9 cells
In short: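 Sf9 membranes carrying ICMT added to start reactions with biotin-S-farnesyl L-cysteine and [3H]AdoMet in 100 mM Hepes pH 7.4, 5 mM MgCl2; 37 °C, 20 min; stopped with 10% Tween 20. [3H]methyl on substrate captured on streptavidin beads overnight at 4 °C, washed in phosphate-buffered NaCl, scintillation counted.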

Chain of Protein-S-isoprenylcysteine O-methyltransferase (O60725 whole entry): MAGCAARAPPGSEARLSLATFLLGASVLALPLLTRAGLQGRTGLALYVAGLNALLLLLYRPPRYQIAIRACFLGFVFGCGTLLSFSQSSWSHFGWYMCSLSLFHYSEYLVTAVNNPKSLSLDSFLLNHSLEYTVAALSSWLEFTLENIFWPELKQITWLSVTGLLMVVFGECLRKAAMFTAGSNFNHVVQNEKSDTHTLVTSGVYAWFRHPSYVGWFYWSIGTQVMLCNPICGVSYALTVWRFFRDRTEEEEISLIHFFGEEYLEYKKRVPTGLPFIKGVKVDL

SMILES	IC50
CC(C)(C)c1ccc(Cn2cc(CC(N)=O)c3cc(-c4ccc(F)c(Cl)c4)ccc32)cc1	7.59 µM
CCOc1cccc(-c2ccc3c(c2)c(CC(N)=O)cn3CC2CC2)c1	6.46 µM
CCCCCCn1cc(CC(N)=O)c2cc(-c3cccc(OCC)c3)ccc21	6.61 µM
CC(C)(C)c1ccc(Cn2cc(CC(N)=O)c3cc(-c4cc(C(F)(F)F)cc(C(F)(F)F)c4)ccc32)cc1	29.5 µM
CCOc1cccc(-c2ccc3[nH]cc(CC(N)=O)c3c2)c1	100 µM
NC(=O)Cc1cn(CC2CC2)c2ccc(-c3cccc(F)c3)cc12	14.8 µM
COc1ccccc1-c1ccc2[nH]cc(CC(N)=O)c2c1	100 µM
CC(C)Cn1cc(CC(N)=O)c2cc(-c3cccc(F)c3)ccc21	3.72 µM
NC(=O)Cc1c[nH]c2ccc(-c3cccc(F)c3)cc12	39.8 µM
NC(=O)Cc1cn(Cc2cccc(C(F)(F)F)c2)c2ccc(-c3ccc(F)c(Cl)c3)cc12	6.17 µM
CCOc1cccc(-c2ccc3c(c2)c(CC(N)=O)cn3Cc2ccc3ccccc3c2)c1	8.32 µM
CCOc1cccc(-c2ccc3c(c2)c(CC(N)=O)cn3Cc2cccc(C(F)(F)F)c2)c1	4.9 µM
CC(C)(C)c1ccc(Cn2cc(CC(N)=O)c3cc(-c4cccc(F)c4)ccc32)cc1	5.01 µM
CC(C)Cn1cc(CC(N)=O)c2cc(-c3ccc(F)c(Cl)c3)ccc21	9.12 µM
NC(=O)Cc1cn(Cc2cccc(C(F)(F)F)c2)c2ccc(-c3ccc(Oc4ccccc4)cc3)cc12	100 µM
NC(=O)Cc1cn(Cc2cccc(C(F)(F)F)c2)c2ccc(-c3cc(C(F)(F)F)cc(C(F)(F)F)c3)cc12	100 µM
Cc1cccc(-c2ccc3c(c2)c(CC(N)=O)cn3CCCOc2ccccc2)c1	100 µM
NC(=O)Cc1cn(CC2CC2)c2ccc(-c3ccc(F)c(Cl)c3)cc12	5.75 µM
CCOc1cccc(-c2ccc3c(c2)c(CC(N)=O)cn3Cc2ccc(C(C)(C)C)cc2)c1	12.6 µM
NC(=O)Cc1cn(CC2CC2)c2ccc(-c3cc(C(F)(F)F)cc(C(F)(F)F)c3)cc12	100 µM

SMILES	IC50
CCCCCCCCn1cc(CC(N)=O)c2cc(-c3cccc(OCC)c3)ccc21	2.19 µM
Cc1ccc(-c2ccc3c(c2)c(CC(N)=O)cn3Cc2cccc(C(F)(F)F)c2)cc1	6.46 µM
Cc1cccc(-c2ccc3c(c2)c(CC(N)=O)cn3CC(C)C)c1	15.8 µM
NC(=O)Cc1cn(CCCOc2ccccc2)c2ccc(-c3ccc(Oc4ccccc4)cc3)cc12	100 µM
CCCCCCn1cc(CC(N)=O)c2cc(-c3cccc(C)c3)ccc21	7.41 µM
CCCCCCCCn1cc(CC(N)=O)c2cc(-c3ccc(C)cc3)ccc21	10.7 µM
CCCCCCCCn1cc(CC(N)=O)c2cc(-c3cc(C(F)(F)F)cc(C(F)(F)F)c3)ccc21	37.2 µM
CCCCCCn1cc(CC(N)=O)c2cc(-c3ccc(F)c(Cl)c3)ccc21	9.33 µM
CCCCCCn1cc(CC(N)=O)c2cc(-c3ccccc3OC)ccc21	8.13 µM
CC(C)Cn1cc(CC(N)=O)c2cc(-c3cc(C(F)(F)F)cc(C(F)(F)F)c3)ccc21	25.7 µM
Cc1cccc(-c2ccc3[nH]cc(CC(N)=O)c3c2)c1	100 µM
CCCCCCCCn1cc(CC(N)=O)c2cc(-c3ccccc3OC)ccc21	6.03 µM
CCCCCCn1cc(CC(N)=O)c2cc(-c3ccc(Oc4ccccc4)cc3)ccc21	100 µM
Cc1ccc(-c2ccc3c(c2)c(CC(N)=O)cn3Cc2ccc3ccccc3c2)cc1	19.5 µM
Cc1ccc(-c2ccc3[nH]cc(CC(N)=O)c3c2)cc1	100 µM
COc1ccccc1-c1ccc2c(c1)c(CC(N)=O)cn2CC(C)C	21.9 µM
NC(=O)Cc1cn(Cc2ccccc2)c2ccc(-c3ccc(F)c(Cl)c3)cc12	10.5 µM
NC(=O)Cc1cn(CCCOc2ccccc2)c2ccc(-c3cc(C(F)(F)F)cc(C(F)(F)F)c3)cc12	100 µM
CCCCCCCCn1cc(CC(N)=O)c2cc(-c3ccc(F)c(Cl)c3)ccc21	7.08 µM
NC(=O)Cc1cn(Cc2ccc3ccccc3c2)c2ccc(-c3cc(C(F)(F)F)cc(C(F)(F)F)c3)cc12	100 µM

SMILES	IC50
COc1ccccc1-c1ccc2c(c1)c(CC(N)=O)cn2CCCOc1ccccc1	100 µM
CCCCCCn1cc(CC(N)=O)c2cc(-c3ccc(C)cc3)ccc21	7.41 µM
CCCCCCCCn1cc(CC(N)=O)c2cc(-c3cccc(F)c3)ccc21	2.4 µM
CCCCCCn1cc(CC(N)=O)c2cc(-c3cccc(F)c3)ccc21	12.9 µM
Cc1cccc(-c2ccc3c(c2)c(CC(N)=O)cn3CC2CC2)c1	9.12 µM
Cc1ccc(-c2ccc3c(c2)c(CC(N)=O)cn3CC(C)C)cc1	9.77 µM
NC(=O)Cc1cn(Cc2ccccc2)c2ccc(-c3cccc(F)c3)cc12	10.7 µM
NC(=O)Cc1c[nH]c2ccc(-c3cc(C(F)(F)F)cc(C(F)(F)F)c3)cc12	100 µM
NC(=O)Cc1cn(Cc2ccc3ccccc3c2)c2ccc(-c3ccc(Oc4ccccc4)cc3)cc12	100 µM
CCOc1cccc(-c2ccc3c(c2)c(CC(N)=O)cn3CC(C)C)c1	6.17 µM
NC(=O)Cc1c[nH]c2ccc(-c3ccc(F)c(Cl)c3)cc12	100 µM
NC(=O)Cc1cn(Cc2cccc(C(F)(F)F)c2)c2ccc(-c3cccc(F)c3)cc12	5.75 µM
NC(=O)Cc1cn(CCCOc2ccccc2)c2ccc(-c3cccc(F)c3)cc12	100 µM
COc1ccccc1-c1ccc2c(c1)c(CC(N)=O)cn2CC1CC1	16.2 µM
NC(=O)Cc1cn(CC2CC2)c2ccc(-c3ccc(Oc4ccccc4)cc3)cc12	100 µM
COc1ccccc1-c1ccc2c(c1)c(CC(N)=O)cn2Cc1cccc(C(F)(F)F)c1	6.17 µM
Cc1cccc(-c2ccc3c(c2)c(CC(N)=O)cn3Cc2cccc(C(F)(F)F)c2)c1	7.94 µM
Cc1cccc(-c2ccc3c(c2)c(CC(N)=O)cn3Cc2ccccc2)c1	6.46 µM
COc1ccccc1-c1ccc2c(c1)c(CC(N)=O)cn2Cc1ccccc1	13.2 µM
Cc1cccc(-c2ccc3c(c2)c(CC(N)=O)cn3Cc2ccc3ccccc3c2)c1	17.4 µM
